{
  "source": "paper PMC3833035",
  "about": "(Blood, 2011)",
  "molecules": {"B1": {"name": "Siglec-E: mouse molecule corresponding to human Siglec-9, expressed on CHO cells (protein)", "chain": "QNPQEVFTLNVERKVVVQEGLCVLVPCNFSYLKKRLTDWTDSDPVHGFWYREGTDRRKDSIVATNNPIRKAVKETRNRFFLLGDPWRNDCSLNIREIRKKDAGLYFFRLERGKTKYNYMWDKMTLVVTALTNTPQILLPETLEAGHPSNLTCSVPWDCGWTAPPIFSWTGTSVSFLSTNTTGSSVLTITPQPQDHGTNLTCQVTLPGTNVSTRMTIRLNVSYAPKNLTVTIYQGADSVSTILKNGSSLPISEGQSLRLICSTDSYPPANLSWSWDNLTLCPSKLSKPGLLELFPVHLKHGGVYTCQAQHALGSQHISLSLSPQSSATLSEMMMGTFVGSGVTALLFLSVCILLLAVRSYRRKPARPAVVAPHPDALKVSVSQNPLVESQADDSSEPLPSILEAAPSSTEEEIHYATLSFHEMKPMNLWGQQDTTTEYSEIKFPQRTAWP"}, "B2": {"name": "Siglec-10: lymphocyte ligand for VAP-1 (protein, UniProt Q96LC7 17-697, looked up)", "Sialic acid-binding Ig-like …": "MDGRFWIRVQESVMVPEGLCISVPCSFSYPRQDWTGSTPAYGYWFKAVTETTKGAPVATNHQSREVEMSTRGRFQLTGDPAKGNCSLVIRDAQMQDESQYFFRVERGSYVRYNFMNDGFFLKVTALTQKPDVYIPETLEPGQPVTVICVFNWAFEECPPPSFSWTGAALSSQGTKPTTSHFSVLSFTPRPQDHNTDLTCHVDFSRKGVSAQRTVRLRVAYAPRDLVISISRDNTPALEPQPQGNVPYLEAQKGQFLRLLCAADSQPPATLSWVLQNRVLSSSHPWGPRPLGLELPGVKAGDSGRYTCRAENRLGSQQRALDLSVQYPPENLRVMVSQANRTVLENLGNGTSLPVLEGQSLCLVCVTHSSPPARLSWTQRGQVLSPSQPSDPGVLELPRVQVEHEGEFTCHARHPLGSQHVSLSLSVHYSPKLLGPSCSWEAEGLHCSCSSQASPAPSLRWWLGEELLEGNSSQDSFEVTPSSAGPWANSSLSLHGGLSSGLRLRCEAWNVHGAQSGSILQLPDKKGLISTAFSNGAFLGIGITALLFLCLALIIMKILPKRRTQTETPRPRFSRHSTILDYINVVPTAGPLAQKRNQKATPNSPRTPLPPGAPSPESKKNQKKQYQLPSFPEPKSSTQAPESQESQEELHYATLNFPGVRPRPEARMPKGTQADYAEVKFQ"}},
  "key": {"[1]": {"biological_target": "Vascular Adhesion Protein-1 (VAP-1), human, recombinant (human) (UniProt Q16853)", "sequence (Q16853 whole entry)": "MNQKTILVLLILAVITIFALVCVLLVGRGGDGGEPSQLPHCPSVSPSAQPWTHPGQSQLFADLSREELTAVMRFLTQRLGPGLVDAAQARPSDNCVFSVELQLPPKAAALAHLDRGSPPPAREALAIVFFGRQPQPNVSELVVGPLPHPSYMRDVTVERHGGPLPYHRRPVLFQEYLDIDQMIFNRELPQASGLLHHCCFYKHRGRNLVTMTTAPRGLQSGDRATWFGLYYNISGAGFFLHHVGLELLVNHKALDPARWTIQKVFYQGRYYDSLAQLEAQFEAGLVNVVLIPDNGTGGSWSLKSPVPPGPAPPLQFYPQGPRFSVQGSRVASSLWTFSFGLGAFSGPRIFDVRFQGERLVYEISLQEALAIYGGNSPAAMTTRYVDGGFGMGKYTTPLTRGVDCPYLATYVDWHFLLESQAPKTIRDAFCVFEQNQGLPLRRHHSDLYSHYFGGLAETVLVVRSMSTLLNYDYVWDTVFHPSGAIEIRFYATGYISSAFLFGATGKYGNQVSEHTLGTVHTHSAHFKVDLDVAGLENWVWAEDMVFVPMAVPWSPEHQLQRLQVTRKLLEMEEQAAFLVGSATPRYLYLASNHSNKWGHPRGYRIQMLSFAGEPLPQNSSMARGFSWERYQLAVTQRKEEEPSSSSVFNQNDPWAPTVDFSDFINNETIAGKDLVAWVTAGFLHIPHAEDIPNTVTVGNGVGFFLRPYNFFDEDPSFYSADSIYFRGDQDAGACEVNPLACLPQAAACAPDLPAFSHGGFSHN", "experiment": "SPR"}, "[2]": {"tested_on": "Siglec-9 expression on granulocytes", "experiment": "Induction of Siglec-9 expression on granulocytes", "type": "cell-based, human", "details": "FMLP 0.5 and 5 μg/mL, FACS, MFI, n = 4; for Siglec-9 up-regulation on granulocytes, 2 h: TNF-α 10 and 200 U/mL, LPS 10 and 100 ng/mL", "method_in_brief": "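Leukocytes from four healthy volunteers were prepared by red-cell lysis of whole blood. Treatments were FMLP (0.5 or 5 μg/mL, 5 min or 2 h), TNF-α (10 or 200 U/mL, 2 h) or LPS (10 or 100 ng/mL, 2 h); untreated cells were controls. Cells were stained with anti-Siglec-9 mAb (3G6 as control), then Alexa546 anti-mouse IgG. Granulocytes were gated by FITC-anti-CD66b and read by flow cytometry as MFI minus control-antibody MFI, mean ± SEM.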"}, "[3]": {"tested_on": "human granulocyte binding to inflamed synovial vessels", "experiment": "Granulocyte binding to vessels in inflamed synovia", "type": "cell-based", "details": "TNF-α 200 U/mL, 2 h; granulocytes from three donors", "method_in_brief": "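Percoll-purified granulocytes from three donors were incubated 2 h with TNF-α (200 U/mL) or left untreated. They were then pre-treated 30 min with anti-Siglec-9 or control antibodies. Cells were bound to frozen sections of inflamed human synovium under rotation for 30 min, then glutaraldehyde-fixed. Vessel-bound cells were counted and expressed as % of control-mAb binding (100%), mean ± SEM.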"}, "human VAP-1 (KOTG mice)": {"tested_on": "human VAP-1 (KOTG mice)", "type": "in vivo, human (transgene in mouse)", "method_in_brief": "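Ear inflammation was induced with 4 drops of 5% (w/v) DNCB in acetone on the right ear, one day before imaging. Mice were VAP-1 KO, or KOTG (mouse VAP-1-deficient, with human VAP-1 on endothelium under the Tie-1 promoter). 68Ga-DOTA-peptide was given i.v. (KO 7.4 ± 1.8, KOTG 7.5 ± 3.0 MBq). Dynamic PET ran 30 min (OSEM2D), read as SUV, and was checked by ex vivo gamma counting of excised tissues.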"}, "[4]": {"tested_on": "VAP-1 negative knockout mice bearing melanoma xenografts", "type": "in vivo, mouse", "details": "KO 60 min; i.v.; ex vivo; mean ± SD, n = 2", "method_in_brief": "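VAP-1 knockout mice received B16 melanoma cells in the neck area and were used 11 days later. 68Ga-DOTA-Siglec-9 peptide was given i.v. (7.8 ± 2.3 MBq, as stated for tumor-bearing mice). Blood, urine and organs were excised, weighed and gamma-counted. Uptake is given as SUV: tissue radioactivity concentration divided by injected radioactivity per body weight.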"}, "[5]": {"tested_on": "VAP-1 (wild type mice bearing melanoma xenografts)", "type": "in vivo, mouse", "method_in_brief": "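Wild-type mice received B16 melanoma cells in the neck area and were used 11 days later. 68Ga-DOTA-peptide was injected i.v., then dynamic PET ran 60 min (OSEM2D reconstruction). SUV is ROI radioactivity concentration divided by injected activity per body weight, corrected for tail residue. A separate group got 500-fold molar excess of unlabeled peptide co-injected. Blood, urine and organs were then excised, weighed and gamma-counted.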"}, "[6]": {"tested_on": "site of inflammation (VAP-1)", "experiment": "PET imaging, rats with turpentine-induced sterile inflammation", "type": "in vivo, rat (Sprague-Dawley)", "method_in_brief": "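Sprague-Dawley rats received turpentine oil s.c. in the upper neck, and 24 h later 68Ga-labelled DOTA test peptide i.v. (18.4 ± 3.1 MBq). A 60 min list-mode PET scan was reconstructed by OSEM3D, with blood sampled during imaging. ROIs covered inflammation, muscle, organs and bladder. SUV was ROI concentration divided by injected activity per body weight, corrected for tail residue. Excised organs were then gamma-counted as SUV; three animals.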"}, "VAP-1 in melanoma tumor": {"tested_on": "VAP-1 in melanoma tumor", "experiment": "Digital autoradiography of tumor cryosections", "type": "in vivo, mouse", "details": "i.v. 3.0 ± 0.4 MBq, 15 min", "method_in_brief": "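B16 melanoma cells were inoculated abdominally, and mice were used 11 days later. Mice received 68Ga-labelled DOTA test peptide i.v. (3.0 ± 0.4 MBq) and were killed after 15 min. Tumour cryosections went to digital autoradiography as PSL/mm2. ROIs covered VAP-1-positive and VAP-1-negative areas, set by anti-mouse VAP-1 staining of adjacent sections. Background was subtracted and values normalised to muscle; four mice, mean ± SD.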"}, "[7]": {"tested_on": "recombinant or affinity purified human VAP-1", "experiment": "Surface plasmon resonance", "type": "binding"}, "mouse VAP-1": {"tested_on": "mouse VAP-1", "experiment": "Adhesion of CHO-Siglec-E cells to CHO cells transfected with mouse VAP-1", "type": "cell-based", "details": "CHO-Siglec-E or mock; Supplemental Figure 1", "method_in_brief": "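CHO cells expressing mouse VAP-1, or mock CHO, were grown to confluence in 96-well plates and blocked with PBS/1% BSA. CFSE-labelled CHO-Siglec-E cells (2 × 10^5) were added for 30 min at 37°C. After nine washes, adherence was read by fluorometer, and the wells were imaged by microscope.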"}, "VAP-1": {"tested_on": "VAP-1", "details": "tyrosine 471 of VAP-1 and Arg293 in Siglec-10; ref [6]; cited from earlier work"}, "[8]": {"details": "WT 60 min, i.v., ex vivo, mean ± SD, n = 3"}},
  "note": "Entries after “also recorded” stand apart in the source; their conditions may differ. No end group written: not given here.",
  "data": [
    {"molecule": "cyclic Siglec-9-like peptide without Arg290 (P1_noArg290) (from UniProt Q9Y336 283-297)", "values": [
      {"measurement": "percent reduction of binding against the wild type peptide", "setting": "[1]", "result": 42, "unit": "%"}
    ]},
    {"molecule": "tumor necrosis factor-α [TNF-α]", "values": [
      {"measurement": "Siglec-9 up-regulation on granulocytes, 2 h", "setting": "[2]", "result": "significant up-regulation of Siglec-9 after 2 h"},
      {"measurement": "granulocyte binding to inflamed synovial vasculature after TNF-α", "setting": "[3]", "result": "significantly increased granulocyte binding to synovial vasculature"}
    ]},
    {"molecule": "formyl-methyl-leucine-phenylalanine [FMLP]", "values": [
      {"measurement": "Siglec-9 up-regulation on granulocytes, 2 h", "setting": "[2]", "result": "further up-regulation was seen after 2 h; also recorded: roughly two-fold after 2 h"},
      {"measurement": "Siglec-9 up-regulation on granulocytes, 5 min", "setting": "[2]; 5 min", "result": "slightly up-regulated Siglec-9 expression already after 5 min; also recorded: slight up-regulation was already seen after 5 min"}
    ]},
    {"molecule": "CARLSLSWRGLTLCPSK [^68Ga-DOTA-peptide]", "values": [
      {"measurement": "detection of inflammation in the mouse (PET)", "setting": "human VAP-1 (KOTG mice); DNCB ear skin inflammation, Supplemental Figure 2", "result": "able to detect inflammation in the mouse"},
      {"measurement": "signals in many organs, KOTG vs KO mice", "setting": "human VAP-1 (KOTG mice); i.v. 7.5 ± 3.0 MBq (KOTG), 7.4 ± 1.8 MBq (KO), Supplemental Table 2", "result": "detects human VAP-1 in many organs realized as higher signals than in KO mice"},
      {"measurement": "uptake in blood (SUV), KO", "setting": "[4]", "result": "0.25 ± 0.01 standardized uptake values"},
      {"measurement": "uptake in kidney (SUV), KO", "setting": "[4]", "result": "7.78 ± 1.47 standardized uptake values"},
      {"measurement": "uptake in liver (SUV), KO", "setting": "[4]", "result": "0.97 ± 0.07 standardized uptake values"},
      {"measurement": "uptake in muscle (SUV), KO", "setting": "[4]", "result": "0.04 ± 0.01 standardized uptake values"},
      {"measurement": "uptake in small intestine (SUV), KO", "setting": "[4]", "result": "0.08 ± 0.01 standardized uptake values"},
      {"measurement": "uptake in tumour (SUV), KO", "setting": "[4]", "result": "0.20 ± 0.02 standardized uptake values"},
      {"measurement": "uptake in kidney (SUV), WT", "setting": "[5]; [8]", "result": "5.10 ± 0.86 standardized uptake values"},
      {"measurement": "uptake in liver (SUV), WT", "setting": "[5]; [8]", "result": "1.82 ± 0.25 standardized uptake values"},
      {"measurement": "uptake in lung (SUV), WT", "setting": "[5]; [8]", "result": "0.69 ± 0.21 standardized uptake values"},
      {"measurement": "uptake in muscle (SUV), WT", "setting": "[5]; [8]", "result": "0.21 ± 0.07 standardized uptake values"},
      {"measurement": "uptake in small intestine (SUV), WT", "setting": "[5]; [8]", "result": "0.59 ± 0.16 standardized uptake values"},
      {"measurement": "uptake in tumour (SUV), WT", "setting": "[5]; [8]", "result": "0.56 ± 0.12 standardized uptake values"},
      {"measurement": "accumulation at tumor site (PET)", "setting": "[5]; i.v. 7.8 ± 2.3 MBq, B16 melanoma, wild type mice", "result": "accumulated at the tumor site"},
      {"measurement": "accumulation at sites of inflammation vs muscle (PET)", "setting": "[6]; i.v. 18.4 ± 3.1 MBq, 5-10 min, 24 h after turpentine, rat", "result": "quickly and preferentially accumulated at the sites of inflammation (5-10 min) in comparison to the muscle; also recorded: clearly seen at the site of inflammation (I) but not in the surrounding muscle"},
      {"measurement": "elimination route", "setting": "[6]; i.v., PET", "result": "eliminated rapidly via kidneys to the urinary bladder"},
      {"measurement": "distribution of radioactivity within tumor", "setting": "VAP-1 in melanoma tumor", "result": "radioactivity concentrated in the periphery of the tumor"}
    ]},
    {"molecule": "lipopolysaccharide [LPS]", "values": [
      {"measurement": "Siglec-9 up-regulation on granulocytes, 2 h", "setting": "[2]", "result": "significant up-regulation of Siglec-9 after 2 h"}
    ]},
    {"molecule": "CARLSLSWRGLTLCPS [wild type peptide]", "values": [
      {"measurement": "binding to recombinant VAP-1 (SPR)", "setting": "[7]; Biacore X, CM5 chip, immobilized VAP-1, wild type peptide at 0-400 μM", "result": "bound to recombinant VAP-1"}
    ]},
    {"molecule": "mutated Siglec-9 peptide: mutated Siglec-9 peptide, in which both arginines were mutated to alanines (CAALSLSWAGLTLCPS; also: cyclic peptide, ring type not given here)", "values": [
      {"measurement": "binding to recombinant VAP-1 (SPR), double arginine mutant", "setting": "[7]; both arginines mutated to alanines, data not shown", "result": "failed to bind recombinant VAP-1"}
    ]},
    {"molecule": "cyclic Siglec-9-like peptide without Arg284 (P1_noArg284) (from UniProt Q9Y336 283-297)", "values": [
      {"measurement": "percent reduction of binding against the wild type peptide", "setting": "[1]", "result": 66, "unit": "%"}
    ]},
    {"molecule": "B1", "values": [
      {"measurement": "adhesion of Siglec-E cells to mouse VAP-1 cells", "setting": "mouse VAP-1", "result": "no VAP-1-Siglec-E mediated adhesion was detected"}
    ]},
    {"molecule": "B2", "values": [
      {"measurement": "dependence of Siglec-10/VAP-1 interaction on enzymatic activity", "setting": "VAP-1", "result": "completely dependent on the enzymatic activity of VAP-1"}
    ]}
  ]
}
